{"source": "ChEMBL document CHEMBL4513216", "about": "“Probing the Open Global Health Chemical Diversity Library for Multistage-Active Starting Points for Next-Generation Antimalarials” (ACS Infect Dis, 2020)", "data": [{"assay": "Toxicity liver stage against HepG2, at 10uM", "format": "cell-based", "parameters": "test concentration 10 uM, cell line HepG2-A16-CD81EGFP", "details": "human, HepG2-A16-CD81EGFP cells; read-out: INHIBITION", "outline": "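Uninfected HepG2-A16-CD81EGFP cells, 3 × 10^3 per well, 1536-well, plated on prespotted compound at 10 μM final, parasite-free screening media added to match infected plates; puromycin 10 μM positive, DMSO 0.5% negative; run in parallel with 48 h PbLuc assay at 37 °C, 5% CO2; viability by CellTiter-Glo luminescence, normalized to controls.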", "units": {"cytotoxicity at 10 µM": "%"}, "values": [{"compound": "Cc1ccc(CN2C[C@H](N3CCOCC3)[C@@H]3OCCC[C@@H]32)o1", "cytotoxicity at 10 µM": -125}, {"compound": "c1cc2c(cc1CN1CCN(Cc3noc(C4CC4)n3)CC1)OCO2", "cytotoxicity at 10 µM": 15.8}, {"compound": "Cc1nc2ccccc2c(=O)n1CCCC(=O)N1CCNC(=O)CC1", "cytotoxicity at 10 µM": -11.8}, {"compound": "Cc1cc(C)n(C2CN(CC(=O)NCC(C)(C)N3CCOCC3)C2)n1", "cytotoxicity at 10 µM": -3.42}, {"compound": "Cc1nc(C)n(CC2CN(Cc3nc4ccccc4n3C)CCO2)n1", "note": "(stereo not given)", "cytotoxicity at 10 µM": -4.68}, {"compound": "Cc1cc(O)c(OCC(=O)Nc2nccs2)cn1", "cytotoxicity at 10 µM": 4.07}, {"compound": "COc1ccc(CCNC(=O)C2CCOC2)c(Cl)c1", "note": "(stereo not given)", "cytotoxicity at 10 µM": -2.27}, {"compound": "O=C(CSCc1ccncc1)NCc1csc(Br)c1", "cytotoxicity at 10 µM": -6.57}, {"compound": "O=C(CCc1cnn(-c2ccccc2)c1)N1CCCC(n2cccn2)C1", "note": "(stereo not given)", "cytotoxicity at 10 µM": 2.1}, {"compound": "Cc1ccc(F)cc1NS(=O)(=O)c1cc2c(c(C(=O)O)c1)OCCO2", "cytotoxicity at 10 µM": -3.88}, {"compound": "CN(C)c1ncnc2c1CCN(CC1CCOC1)CC2", "note": "(stereo not given)", "cytotoxicity at 10 µM": 0.745}, {"compound": "Cn1c(Nc2ccc(F)cc2)c(C#N)c(=O)n(C)c1=O", "cytotoxicity at 10 µM": 1.77}, {"compound": "CC(C)c1cncnc1N1CC[C@H](N2CCOCC2)[C@H](CCCO)C1", "cytotoxicity at 10 µM": 5.86}, {"compound": "CC(Cn1cccn1)NC(=O)Nc1nccs1", "note": "(stereo not given)", "cytotoxicity at 10 µM": -9.55}, {"compound": "CCn1nc(C)c2nc(C(C)C)nc(NCC(=O)N3CCOCC3)c21", "cytotoxicity at 10 µM": 3.07}, {"compound": "O=C(c1ccc(=O)[nH]n1)N1CCCC(O)(CN2CCC(F)(F)CC2)CC1", "note": "(stereo not given)", "cytotoxicity at 10 µM": -8.71}, {"compound": "Cc1nc(C)n(C2CCCN(C(=O)c3ccn(C(C)C)n3)C2)n1", "note": "(stereo not given)", "cytotoxicity at 10 µM": -22.6}, {"compound": "O=C(Nc1cnn(Cc2ccc(Cl)cc2)c1)N1CCCC1CO", "note": "(stereo not given)", "cytotoxicity at 10 µM": -1.13}, {"compound": "O=C(NCc1nnc2n1CCCC2)c1cn(-c2ccccc2)nn1", "cytotoxicity at 10 µM": -2.12}, {"compound": "CCOCC(=O)NCCc1nc(C)cc(C(F)(F)F)n1", "cytotoxicity at 10 µM": -1.21}, {"compound": "Cc1nc(CN(C)C2CCN(CCC(=O)N3CCOCC3)C2)no1", "note": "(stereo not given)", "cytotoxicity at 10 µM": -0.945}, {"compound": "Cc1n[nH]c(C2CN(C(=O)c3cc(C4CC4)[nH]n3)CCO2)n1", "note": "(stereo not given)", "cytotoxicity at 10 µM": 0.192}, {"compound": "CN(C)c1cc(C(=O)N2CCCCC2CNS(C)(=O)=O)ccn1", "note": "(stereo not given)", "cytotoxicity at 10 µM": -16}, {"compound": "CC(O)CN1CCN(C(=O)CN(C)c2ccc(C#N)cn2)CC1", "note": "(stereo not given)", "cytotoxicity at 10 µM": -0.785}, {"compound": "CN1CCCN(C(=O)c2csc3nc(-c4ccc(Cl)cc4)cn23)CC1", "cytotoxicity at 10 µM": 2.14}, {"compound": "CCc1ccc(CN2CC[C@@H]3CN(S(C)(=O)=O)CCO[C@@H]3C2)o1", "cytotoxicity at 10 µM": -0.461}, {"compound": "CNC(=O)[C@H]1C[C@@H]2CN(C(=O)c3ccccn3)C[C@@H]2N1S(C)(=O)=O", "cytotoxicity at 10 µM": -1.37}, {"compound": "CN1CCCC(c2ccc(N3CCOCC3)cn2)C1", "note": "(stereo not given)", "cytotoxicity at 10 µM": -6.47}, {"compound": "Cc1nc(C2CCCN(C(=O)c3sc(C)nc3C)C2)no1", "note": "(stereo not given)", "cytotoxicity at 10 µM": -1.96}, {"compound": "NCc1ccc(OC(F)F)cc1OC(F)F", "cytotoxicity at 10 µM": -43}, {"compound": "O=C1OCCN1CCS(=O)(=O)c1cccc(Br)c1", "cytotoxicity at 10 µM": 6.29}, {"compound": "CCC(=O)N1CCN(c2cc(-n3cnc(C)c3C)nc(C)n2)CC1", "cytotoxicity at 10 µM": -4.56}, {"compound": "COCCOc1ncccc1C(=O)N(C)c1nccs1", "cytotoxicity at 10 µM": -44.1}, {"compound": "Cc1csc2c(C3CCCN(C(=O)CCn4ccnc4)C3)nc(C)n12", "note": "(stereo not given)", "cytotoxicity at 10 µM": 16.9}, {"compound": "CC(C)=CCN1CCC(c2nnc(CN3CCN(C)CC3)n2C)CC1", "cytotoxicity at 10 µM": -7.54}, {"compound": "Cn1cc(C2COC3(CCN(C(=O)c4ccsc4)CC3)C2)cn1", "note": "(stereo not given)", "cytotoxicity at 10 µM": -67}, {"compound": "NC(=O)C1CN(c2ncnc3c2Cc2ccccc2OC3)CCO1", "note": "(stereo not given)", "cytotoxicity at 10 µM": 0.0255}, {"compound": "CCN1CCN(C2CCN(Cc3nnc(C(C)(C)C)o3)CC2)C1=O", "cytotoxicity at 10 µM": 3.8}, {"compound": "O=C(c1cccc(C(F)(F)F)c1)N1CC(=O)N(C2CCC2)CC(O)C1", "note": "(stereo not given)", "cytotoxicity at 10 µM": -3.16}, {"compound": "Cc1ccc(CN2CC[C@H]3OCC[C@@]3(COCC(=O)N(C)C)C2)s1", "cytotoxicity at 10 µM": -97.8}, {"compound": "CN(Cc1cnccn1)S(=O)(=O)N1CCCC1c1ccco1", "note": "(stereo not given)", "cytotoxicity at 10 µM": -15.6}, {"compound": "COc1ncc(-c2nccn2-c2ccccc2CN2CCOCC2)cn1", "cytotoxicity at 10 µM": 3.31}, {"compound": "CCNc1cc2c(nn1)CCN(C(=O)c1cc3cccc(C)c3o1)C2", "cytotoxicity at 10 µM": -8.06}, {"compound": "COc1cccc(OCCNS(C)(=O)=O)c1", "cytotoxicity at 10 µM": 13}, {"compound": "Cc1noc(C2CCN(C(=O)c3cccs3)CC2)n1", "cytotoxicity at 10 µM": -1.22}, {"compound": "CSCc1noc(CN2CC3(CCCC3)CC2=O)n1", "cytotoxicity at 10 µM": 4.29}, {"compound": "CC(C)c1nnc2n1CCN(C(=O)c1cc3cc(F)ccc3[nH]1)C2", "cytotoxicity at 10 µM": 3.98}, {"compound": "CC(=O)N1CCCC2(CCN(C(=O)c3ccc(Cl)c(C(F)(F)F)c3)C2)C1", "note": "(stereo not given)", "cytotoxicity at 10 µM": -74.4}, {"compound": "CCCc1nc(C)cc(N2CCC3(CCC(=O)N(CCCO)C3)CC2)n1", "cytotoxicity at 10 µM": -5.81}, {"compound": "Cn1cc(CN2C[C@@H]3COC[C@]3(C(=O)NCc3cccs3)C2)cn1", "cytotoxicity at 10 µM": 7.22}, {"compound": "CCOC(C)C(=O)Nc1cc(S(=O)(=O)NC2CC2)ccc1F", "note": "(stereo not given)", "cytotoxicity at 10 µM": -7.51}, {"compound": "O=C(NC[C@H]1OC[C@@H](NC2CCC(F)(F)CC2)[C@@H]1O)C1CCCC1", "cytotoxicity at 10 µM": -77.9}, {"compound": "N[C@@H]1CCC[C@@H](Oc2ccc(F)cc2Oc2ccccc2)[C@@H]1O", "cytotoxicity at 10 µM": -7.39}, {"compound": "CCc1nc(C2CCCN(C(=O)c3cccc4cn[nH]c34)C2)no1", "note": "(stereo not given)", "cytotoxicity at 10 µM": -3.73}, {"compound": "CN(C)Cc1ccnc(C2CCCN2Cc2cc3ccccc3s2)n1", "note": "(stereo not given)", "cytotoxicity at 10 µM": 20.2}, {"compound": "COC(=O)c1ccc(CN2CCC(c3n[nH]c(C)n3)CC2)s1", "cytotoxicity at 10 µM": -2.87}, {"compound": "O=C(c1ccc(O)c(Cl)c1)N1C[C@@H](CN2CCCCCC2)[C@@H](CO)C1", "cytotoxicity at 10 µM": 1.89}, {"compound": "O=C(c1ccccc1)N1C[C@@H]2CCCO[C@@H]2[C@H](N2CCCC2)C1", "cytotoxicity at 10 µM": -2.02}, {"compound": "Cc1ccc(C(C)N(C)CCS(=O)(=O)CCC(N)=O)cc1", "note": "(stereo not given)", "cytotoxicity at 10 µM": -52.5}, {"compound": "Cc1noc(C)c1CSC1CCCN(c2cnn(C)c2)C1=O", "note": "(stereo not given)", "cytotoxicity at 10 µM": 16.8}, {"compound": "CCN1CCN(c2nc3cn(-c4cnn(CC)c4)c(=O)c-3c[nH]2)CC1", "cytotoxicity at 10 µM": 4.01}, {"compound": "Cc1cc(C(=O)NCCc2nc3c(s2)CCCC3)n(C)n1", "cytotoxicity at 10 µM": 20.5}, {"compound": "CCc1ccccc1CNC(=O)CCc1cnn(C)c1", "cytotoxicity at 10 µM": -3.09}, {"compound": "COCCN1CCC(NC(=O)C2(c3cc(C)cc(C)c3)CC2)CC1", "cytotoxicity at 10 µM": -4.37}, {"compound": "CCN(C)S(=O)(=O)N(Cc1cscn1)c1ccccc1", "cytotoxicity at 10 µM": -3.81}, {"compound": "O=C(NCCNc1ncccn1)C1CC(=O)N(C2CCCC2)C1", "note": "(stereo not given)", "cytotoxicity at 10 µM": -16.2}, {"compound": "COc1cccc2ccc(CN3CCN(c4cccnc4)CC3)nc12", "cytotoxicity at 10 µM": -8.66}, {"compound": "Cc1noc2ncc(C(=O)NCC3CCS(=O)(=O)C3)cc12", "note": "(stereo not given)", "cytotoxicity at 10 µM": -18.9}, {"compound": "CN(CCc1nccs1)C(=O)CC1(O)CCCCC1", "cytotoxicity at 10 µM": -6.16}, {"compound": "CC(=O)N[C@@H]1CN(Cc2ccccc2-n2nc(C)cc2C)C[C@H]1C(C)C", "cytotoxicity at 10 µM": 4.01}, {"compound": "CC(C)NC(=O)C1(Cc2ccccc2-c2ccccc2)CCCNC1", "note": "(stereo not given)", "cytotoxicity at 10 µM": 3.05}, {"compound": "Cc1cc(-c2cnc(N3CCSCC3)nc2-c2ccc(C)s2)on1", "cytotoxicity at 10 µM": -2.5}, {"compound": "O=C(c1cccnc1)N1CCC2(CC1)CC(Oc1ccccc1)CO2", "note": "(stereo not given)", "cytotoxicity at 10 µM": 1.65}, {"compound": "CCOCC(=O)N1CCc2nc(C)nc(NC(C)C)c2CC1", "cytotoxicity at 10 µM": -98.7}, {"compound": "Cc1nc([C@H]2C[C@H]3CN(C(=O)c4cc(C)c(C)s4)CC[C@@H]3O2)no1", "cytotoxicity at 10 µM": 0.732}, {"compound": "CN(Cc1n[nH]c2c1CCC2)c1nc(C2CCCC2)nc2c1CNC2", "cytotoxicity at 10 µM": -3.86}, {"compound": "CCc1nc(C2CCCN2C(=O)CCc2c(C)noc2Cl)no1", "note": "(stereo not given)", "cytotoxicity at 10 µM": -7.07}, {"compound": "CN(Cc1noc(C2CC2)n1)C1CCN(CCS(C)(=O)=O)C1", "note": "(stereo not given)", "cytotoxicity at 10 µM": -14.9}, {"compound": "CSCCc1n[nH]c2c1CN(S(=O)(=O)c1c(C)nn(C)c1C)CC2", "cytotoxicity at 10 µM": 7.66}, {"compound": "O=C(Nc1cn[nH]c1)c1ccc(O)nc1", "cytotoxicity at 10 µM": -1.09}]}]}
